Shown is part of a subset that was picked to be rich in hits.
VLA-4 inh – inhibition in a human VLA-4 binding assay; P13612; VLA-4 expressing cells, ligand binding flow cytometry; inhibition, % (about 7 µM as worked out from the volumes in the protocol); 330,000 tested, 0.2% active; in the data active = inhibition above about 50%
B2AR ag – activates human beta-2 adrenergic receptor causing internalization | P07550 | Am2.2-beta2AR cells, FAP receptor internalization, flow cytometry | response, % (no concentration beside the values) | 340,000 tested, 0.43% active | AID 504454;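 active = response above a set limit, near 3 SD of response in nonfluorescent compounds, cut at about 42% in these data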
Target sequence (P07550 whole entry, looked up): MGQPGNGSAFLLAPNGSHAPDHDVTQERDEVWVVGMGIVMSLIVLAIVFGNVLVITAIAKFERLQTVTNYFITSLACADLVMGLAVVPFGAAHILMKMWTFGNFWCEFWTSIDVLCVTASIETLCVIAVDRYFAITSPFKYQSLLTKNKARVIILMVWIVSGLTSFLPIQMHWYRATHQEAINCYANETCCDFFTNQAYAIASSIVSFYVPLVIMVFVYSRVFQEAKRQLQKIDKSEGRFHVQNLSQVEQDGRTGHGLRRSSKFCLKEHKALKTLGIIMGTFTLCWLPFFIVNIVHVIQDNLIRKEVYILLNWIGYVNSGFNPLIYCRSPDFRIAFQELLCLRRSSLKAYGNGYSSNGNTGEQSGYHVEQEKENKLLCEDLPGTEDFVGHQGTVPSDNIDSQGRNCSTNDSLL
CHOP inh – inhibitors of CHOP induction in ER stress response. AID 2732. inhibition, % at 10 µM. 220,000 tested, 3.8% active. CHO-K1 CHOP-promoter luciferase, tunicamycin-induced, 15-18 h;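 active = compounds that reduced the stress-induced luciferase reporter signal by more than about 70% of percent inhibition, limit read from the data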;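 also: 0% = tunicamycin plus vehicle and 100% = wells without tunicamycin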
XBP1 UPR activ – activators of adaptive arm of unfolded protein response (XBP1); 330,000 tested, 0.33% active; CHO-XBP1 luciferase reporter, IRE1-XBP1 UPR activation, luminescence; percent of tunicamycin response, DMSO as zero; activation, % at 20 µM;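 active = versus positive control, 20 µM dose yields 30% or more activation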;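 also: 100% = tunicamycin at 10 µg/mL and 0% = DMSO only wells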
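Assay system: IRE1-XBP1 luciferase reporter CHO line. Input: 1000 cells/well. Buffer or medium: F12 with 10% serum. Doses: 20 µM, 1% DMSO. Times: overnight seeding at 37 °C, 6 h compound treatment at 37 °C. Technique: Steady-Glo luciferase glow luminescence, 10 min after reagent addition.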
CHOP UPR activ – apoptotic UPR (CHOP) activation; CHO-CHOP luciferase reporter, luminescence; percent of tunicamycin response over DMSO baseline; activation, % at 10 µM; 330,000 tested, 0.34% active;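 active = at 10 µM dose, activation of 40% or more, normalized to positive control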;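 also: 100% = tunicamycin at 10 µg/mL and 0% = DMSO alone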
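Test system: CHO-CHOP cells, stable luciferase reporter of PERK-eIF2a-CHOP signalling | Quantity: 500 CHO-CHOP cells per well | Buffer or medium: F12 plus 10% serum | Compound dosing: 10 µM single point, 0.5% DMSO | Schedule: 6 h compound treatment, 37 °C | Signal: Luciferase luminescence | Control set: Tunicamycin high control, DMSO low control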
* marks the source's active call; other numbers are inactive results; i = inactive; nt = no result shown.

SMILES	VLA-4 inh	B2AR ag	CHOP inh	XBP1 UPR activ	CHOP UPR activ
O=C(Nc1ccc(Cl)c(Cl)c1)Nc1ccc(Br)cc1F	-0.8	14.7	101.4*	4.8	3.4
CC(C)[C@H](NC(=O)c1ccc(F)cc1)C(=O)NC1=NCCS1	-0.1	-2.6	6.4	0.6	1.0
Cc1ccc(C(O)(C(=O)NNc2ccccn2)c2ccc(C)cc2)cc1	12.1	-0.7	28.5	-4.2	-0.2
CCOC(=O)/C=c1\s/c(=C\c2ccc3c(c2)OCCO3)c(=O)n1CC(=O)NCC1CCCO1 (centres undefined)	3.2	5.6	86.2*	0.9	0.3
COc1cc(/C=N/O)ccc1OCc1ccc(C(=O)O)cc1	-1.9	-0.3	90.5*	-5.8	-9.8
Cc1ccc(C)c(N2CCN(C(=O)c3cc4sccc4n3C)CC2)c1	-3.9	5.5	3.5	-2.0	1.1
O=C(CCS(=O)(=O)c1cccc2nonc12)N1CC(=O)N(CCc2ccccc2)C(=O)C1	7.0	-2.2	72.9*	0.1	1.7
CC/C(=C\C1CCCCC1)C(NP(=O)(c1ccccc1)c1ccccc1)c1ccccc1 (centres undefined)	nt	13.8	86.2*	5.2	0.8
COc1cccc2c1OC[C@@H](CO)[C@H]2N(C)C(=O)Nc1ccccc1	0.0	-1.1	-12.4	-0.9	0.1
O=c1c2[nH]c3ccccc3c2ncn1CCC1=CCCCC1	7.8	-2.8	67.8	0.4	0.2
Cc1ccc(N(CC(O)Cn2c3ccccc3c3ccccc32)S(C)(=O)=O)c(C)c1 (centres undefined)	-10.0	5.0	85.2*	-3.7	-1.7
COc1ccc(/C=N/NC(=S)Nc2ccccc2)cc1COc1cccc(C)c1C	10.1	18.2	91.4*	15.9	14.4
CCOC(=O)C1=C(C)n2c(s/c(=C3\C(=O)Nc4ccccc43)c2=O)=NC1c1ccc(OC)cc1 (centres undefined)	15.8	8.9	78.2*	15.9	4.1
NC[C@H](O)c1ccc(O)c(O)c1	-3.7	nt	2.5	-4.7	1.5
CC(=O)N1c2ccc3ccccc3c2C(C)CC12CCCCC2 (centres undefined)	1.2	1.6	70.1*	3.5	1.3
CCc1cc2cc3c(cc2nc1SCC(=O)Nc1c[nH]c(=O)[nH]c1=O)OCO3	2.3	6.0	nt	-1.0	-0.6
CC(C)[C@H](NC(=O)N1CCn2c1nc1ccccc12)C(=O)NCC1CCCO1 (some centres undefined)	26.7	-1.6	nt	-6.8	-2.0
COC(=O)c1cc(=O)n(Cc2ccco2)c(=Nc2ccc(F)cc2)s1	-26.9	14.5	6.8	1.9	19.4
Cc1ccc2oc(=O)n(Cc3ccccc3OC(C)C)c2c1	20.9	-4.8	84.2*	-2.5	-1.5
CCCn1c(SCC(=O)NC(C)C)nc2sc3c(c2c1=O)CCC3	0.9	-19.6	nt	-3.5	2.1
CC(=O)Nc1c(Cl)c(Cl)c2c(c1Cl)C(=O)c1cc(Cl)ccc1-2	nt	-0.8	nt	nt	nt
CCOC(=O)c1cc([N+](=O)[O-])cc([N+](=O)[O-])c1Sc1ncnc2nc[nH]c12	nt	39.0	nt	nt	nt
COc1cc(OC)cc(C(=O)Nc2nnc(NC(=S)Nc3ccccc3)s2)c1	30.5	16.2	107.7*	-2.3	-0.7
CCCCNS(=O)(=O)c1ccc2nc(-c3cccnc3)cc(C(=O)NC(C)CC)c2c1 (centres undefined)	15.8	13.9	101.4*	-3.0	-2.6
CC1CCCCN1C(=O)C(=O)c1cn(CC(=O)N2CCCCCC2)c2ccccc12 (centres undefined)	-2.4	13.4	nt	1.3	0.8
SMILES	VLA-4 inh	B2AR ag	CHOP inh	XBP1 UPR activ	CHOP UPR activ
CCOC(=O)C1(CCOc2ccccc2)CCN(Cc2ccc3nonc3c2)CC1	0.0	1.4	-1.3	-2.5	0.4
COC(=O)C1=C(C)N=c2s/c(=C3\C(=O)Nc4ccccc43)c(=O)n2C1c1ccccc1 (centres undefined)	nt	nt	78.8*	10.2	1.1
CN(C)CCN(C(=O)c1ccc2c(c1)OCCO2)c1nc2c(Cl)cccc2s1	16.9	2.1	nt	-1.3	0.2
CC1CCN(C(=O)c2ncn(Cc3ccccc3)c2C(=O)N2CCC(C)CC2)CC1	-3.6	-8.0	nt	0.2	1.3
CCN(CC)S(=O)(=O)c1ccc(C)c(NC(=S)N2CCN(c3ccccn3)CC2)c1	6.7	-0.4	nt	-5.8	-0.6
Cc1ccn2c(Nc3ccc4c(c3)OCO4)c(-c3ccccn3)nc2c1	i	-1.1	77.7*	3.5	8.9
NC(=S)N=Nc1c(O)[nH]c2ccccc12	16.0	-2.4	3.9	-1.7	2.9
COc1ccc(-n2nnnc2SCc2nc3ccccc3s2)cc1	9.1	12.6	82.1*	3.3	-0.4
CCC(C)C(=O)Nc1cc(OC)c(OC)cc1C(=O)O (centres undefined)	1.5	2.0	-3.2	-1.9	-0.7
Cc1nn(-c2nc3ccccc3[nH]2)c(=O)c2ccccc12	26.9	-30.2	98.2*	nt	nt
Clc1ccc(Sc2cnc3ccccc3n2)cc1	3.0	1.7	76.2*	0.2	3.0
O=C(CSc1nnc(C2CCCCC2)o1)Nc1ccccc1Cl	-3.2	-6.7	nt	-3.0	3.3
COc1ccc(NC(=O)Cn2c(=O)oc3cc(S(=O)(=O)N4CCCC4)ccc32)cc1	30.8	3.4	nt	-3.0	0.7
CC(C)c1ccc(S(=O)(=O)Nc2ccc3c(c2)OCO3)cc1	-3.0	7.1	nt	-1.0	1.0
CC(Oc1ccc(F)cc1Br)c1nc2ccccc2c(=O)[nH]1 (centres undefined)	1.5	0.8	nt	-1.2	4.5
COc1ccc(Cl)cc1C(=O)Nn1c(-c2cccs2)nc2ccccc2c1=O	11.4	67.8*	42.3	1.5	-1.2
Cc1sc2nc3c4ccccc4c(NCc4ccco4)nn3c(=O)c2c1C	-5.8	-8.3	-33.2	-11.9	-1.3
CCCOc1ccc(NC(=O)CC2C(=O)N(CC)C(=S)N2CCCN2CCN(Cc3ccccc3)CC2)cc1 (centres undefined)	7.0	7.2	92.3*	3.9	2.4
O=C(CSc1nc2ccccc2c2c1CCCC2)N1CCOCC1	3.5	-14.1	nt	0.4	-0.4
C=CCOc1ccccc1C(=O)/C=C1/C(=O)Nc2ccccc21	8.6	-5.7	nt	-10.0	151.6*
CCc1ccc(S(=O)(=O)NCc2csc(-c3ccccc3)n2)s1	16.1	-0.7	72.9*	-1.2	-1.1
Cc1ccc(CNC(=O)COC(=O)c2nc(-c3ccccc3)oc2C)cc1	-4.8	10.0	nt	-0.3	0.7
O=C(CSc1nnc(CNc2ccccc2)o1)N1CCc2ccccc21	-14.1	-12.2	50.8	0.5	-1.5
CC(C)(C)c1[nH]nc2c1C(C1C=CCCC1)C(C#N)=C(N)O2 (centres undefined)	-9.0	-7.5	82.5*	1.1	-2.0
Cc1ccc(S(=O)(=O)N2CCC(C(=O)NCCC3=CCCCC3)CC2)c(C)c1	0.8	1.4	nt	-3.7	1.0
COc1cc(C(=O)OCC(=O)NC2CCS(=O)(=O)C2)ccc1OCc1c(C)noc1C (centres undefined)	19.7	-4.6	11.3	1.7	2.6

Compound activity: PubChem, several laboratories
